Measured values gathered from unrelated publications.
Compare with care: the assays were run in different laboratories.

| SMILES | tested on | assay | system | conditions | quantity | result |
| --- | --- | --- | --- | --- | --- | --- |
| COc1ccc(Cn2cc(C[C@@]3(O)C[C@@H]4c5cc(OCc6cc(C)cc(C)c6)c(OCc6cc(C)cc(C)c6)cc5CCN4[C@@H](C)C3)nn2)cc1 | ASPC1 | cell growth or viability, MTT | – | – | IC50 | 1280 nM |
| COc1cc(Nc2nccc(-c3cnn4nc(OC)ccc34)n2)cc(C(F)(F)F)c1 | ASPC1 | cell growth or viability, ATP luminescence | – | – | IC50 | 980 nM |
| Cc1ccc(Cn2cc(C[C@@]3(O)C[C@@H]4c5cc(OCc6cc(C)cc(C)c6)c(OCc6cc(C)cc(C)c6)cc5CCN4[C@@H](C)C3)nn2)cc1 | ASPC1 | cell growth or viability, MTT | – | – | IC50 | 560 nM |
| CC(C)C[C@H](NC(=O)[C@H](Cc1ccccc1)NC(=O)c1cnccn1)B(O)O | HCC1569 | cell growth or viability, ATP luminescence | – | – | IC50 | 4.9 nM |
| Cc1cc(Nc2ncc(Cl)c(Nc3ccccc3S(=O)(=O)C(C)C)n2)c(OC(C)C)cc1C1CCNCC1 | KARPAS-299 | cell growth or viability, MTT | – | 0.02058 µg/mL, 72 h | inhibition | 22.4% |
| Cc1cc(C)cc(COc2cc3c(cc2OCc2cc(C)cc(C)c2)C2CC(O)(Cc4cn(CCCCCCNc5cccc6c5C(=O)N(C5CCC(=O)NC5=O)C6=O)nn4)CC(C)N2CC3)c1 (stereo not shown) | ASPC1 | cell growth or viability, MTT | – | – | IC50 | 1080 nM |
| COc1ccc([S+]([O-])c2ccccc2)c(OC)c1OC (stereo not shown) | – | tubulin polymerisation, inhibitor, absorbance | – | pH 6.6 | IC50 | > 40000 nM |
| CCOC(=O)c1nc2ccccc2c(=O)n1Cc1cn(-c2cccc(F)c2)nn1 | Nakaseomyces glabratus | microbial growth, broth dilution | ATCC90030 | 24 h | IC50 | 365 µg/mL |
| C#CC[C@]1(O)C[C@@H]2c3cc(OCc4cc(C)cc(C)c4)c(OCc4cc(C)cc(C)c4)cc3CCN2[C@@H](C)C1 | ASPC1 | cell growth or viability, MTT | – | – | IC50 | 791 nM |
| COc1ccc(S(=O)(=O)c2ccc(C)cc2)c(OC)c1OC | – | tubulin polymerisation, inhibitor, absorbance | – | pH 6.6 | IC50 | > 40000 nM |
| C[C@@H](Oc1cc(-c2cnn(C3CCNCC3)c2)cnc1N)c1c(Cl)ccc(F)c1Cl | KARPAS-299 | cell growth or viability, MTT | – | 0.04 µg/mL, 72 h | inhibition | 58.8% |
| COc1ccc(Sc2ccc(OC)c(OC)c2OC)cc1 | – | tubulin polymerisation, inhibitor, absorbance | – | pH 6.6 | IC50 | 16000 nM |
| O=C(O)c1nc2ccccc2c(=O)n1Cc1cn(-c2ccccc2F)nn1 | Nakaseomyces glabratus | microbial growth, broth dilution | ATCC90030 | 24 h | IC50 | 174 µg/mL |
